PMC4298165 (Cell, 2014)

Columns and labels:
endogenous TRiC = test: Biotin affinity isolation from HEK293 extracts and TRiC immunoblot; type: binding, human; conditions: biotinylated peptide, HEK293 extract, immunoblot against CCT5 and CCT2
ApiCCT3 [1] = test: NMR chemical-shift mapping, 15N-labeled p6 with unlabeled ApiCCT3; type: binding; conditions: 15N-1H HSQC, 0, 2.5, 5 and 10-fold excess ApiCCT3
Outline: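 Recombinant p6 was expressed with 15N/13C isotope labeling and purified. Chemical-shift mapping used 300 µM protein samples on an 800 MHz spectrometer with a cryogenic probe.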

CCT3 = conditions: cited from earlier work
intact purified TRiC = test: NMR chemical shift perturbation of 15N p6 with intact purified TRiC; type: binding; conditions: Fig. S4D
ApiCCT3 [2] = type: binding; conditions: 15N-1H HSQC
TRiC = test: Crosslinking-mass spectrometry; type: binding; conditions: DSS crosslinking, trypsin, tandem MS, xQuest
Outline: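 Intact TRiC crosslinked with DSS to full-length actin, tubulin or HIV Gag. Crosslinked samples were trypsin-digested and enriched for crosslinked species before MS. Crosslink sites on CCT subunits were mapped onto the apical-domain structure.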

[3] = target: T1, apical domain of CCT3 (ApiCCT3) (UniProt P49368 210-380); test: SPR
T1 sequence (looked up): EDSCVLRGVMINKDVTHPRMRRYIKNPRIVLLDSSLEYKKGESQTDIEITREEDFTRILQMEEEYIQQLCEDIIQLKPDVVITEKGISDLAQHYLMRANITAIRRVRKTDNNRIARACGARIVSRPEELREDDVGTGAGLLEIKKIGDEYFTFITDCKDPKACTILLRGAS

p6 = test: SPR kinetics of ApiCCT3 alanine mutants on immobilized p6; type: binding, HIV; conditions: 31 surface-exposed residues substituted

p6: 54 amino acid long HIV protein p6 (LQSRPEPTAPPEESFRSGVETTTPPQKQEPIDKELYPLTSLRSLFGNDPSSQ)
binding to endogenous TRiC (endogenous TRiC): bound TRiC
chemical shift perturbation of 15N-p6 by ApiCCT3 (ApiCCT3 [1]): concentration-dependent chemical shift perturbation in a subset of peaks
association with CCT3 (CCT3): associate directly with subunit CCT3 of TRiC
chemical shift perturbation of 15N p6 by intact TRiC (intact purified TRiC): the same subset of p6 residues was affected upon addition of intact TRiC
chemical shift perturbation of 15N-ApiCCT3 (ApiCCT3 [2]; 300 µM protein sample, 800 MHz, 0, 5, 10, 20-fold excess p6 (Fig. 2)): concentration-dependent shifts in a specific subset of peaks
number of ApiCCT3 peaks perturbed weakly (ApiCCT3 [2]; > 0.1 p.p.m.): 4 peaks
number of ApiCCT3 peaks strongly perturbed (ApiCCT3 [2]; > 0.2 p.p.m.): 5 peaks

actin
location of heterotypic TRiC crosslinks (TRiC): localized to substrate determinants previously implicated in TRiC binding

B1: HIV protein p6 (natural protein)
chain: LQSRPEPTAPPEESFRSGVETTTPPQKQEPIDKELYPLTSLRSLFGNDPSSQ
Kd [3]: 250 to 500 nM

B2: Y274A (protein)
chain: MMGHRPVLVLSQNTKRESGRKVQSGNINAAKTIADIIRTCLGPKSMMKMLLDPMGGIVMTNDGNAILREIQVQHPAAKSMIEISRTQDEEVGDGTTSVIILAGEMLSVAEHFLEQQMHPTVVISAYRKALDDMISTLKKISIPVDISDSDMMLNIINSSITTKAISRWSSLACNIALDAVKMVQFEENGRKEIDIKKYARVEKIPGGIIEDSCVLRGVMINKDVTHPRMRRYIKNPRIVLLDSSLEYKKGESQTDIEITREEDFTRILQMEEEAIQQLCEDIIQLKPDVVITEKGISDLAQHYLMRANITAIRRVRKTDNNRIARACGARIVSRPEELREDDVGTGAGLLEIKKIGDEYFTFITDCKDPKACTILLRGASKEILSEVERNLQDAMQVCRNVLLDPQLVPGGGASEMAVAHALTEKSKAMTGVEQWPYRAVAQALEVIPRTLIQNCGASTIRLLTSLRAKHTQENCETWGVNGETGTLVDMKELGIWEPLAVKLQTYKTAVETAVLLLRIDDIVSGHKKKGDDQSRQGGAPDAGQE
impact of Ala substitution in ApiCCT3 on p6 binding (p6): no impact on p6 binding

B3: tubulin: full length physiological substrate of TRiC (protein)
chain: MREIIHISTGQCGNQIGAAFWETICGEHGLDFNGTYHGHDDIQKERLNVYFNEASSGKWVPRSINVDLEPGTIDAVRNSAIGNLFRPDNYIFGQSSAGNVWAKGHYTEGAELVDSVMDVIRREAEGCDSLQGFQITHSLGGGTGSGMGTLLISKIREEFPDRMMATFSVLPSPKTSDTVVEPYNATLSVHQLVEHSDETFCIDNEALYDICQRTLKLNQPSYGDLNNLVSSVMSGVTTSLRYPGQLNSDLRKLAVNLVPFPRLHFFMVGYAPLTAIGSQSFRSLTVPELTQQMFDAKNMMAAADPRNGRYLTVAAFFRGKVSVKEVEDEMHKVQSKNSDYFVEWIPNNVQTAVCSVAPQGLDMAATFIANSTSIQELFKRVGDQFSAMFKRKAFLHWYTSEGMDELEFSEAESNMNDLVSEYQQYQEATVEDDEEVDENGDFGAPQNQDEPITENFE
crosslinks to TRiC subunits (TRiC): crosslinked to multiple TRiC subunits through specific regions in the polypeptide
location of heterotypic TRiC crosslinks (TRiC): localized to substrate determinants previously implicated in TRiC binding
